Activity calls are given as the source filed them. No cut-off for these calls is given here.
Tests used:
LNCaP [1] = experiment: Inhibition of prostate specific antigen expression in human LNCAP cells at 0.625 to 20 uM in presence of fetal bovine serum; format: functional, cell-based
LNCaP [2] = experiment: Inhibition of prostate specific antigen secretion in human LNCAP cells expressing androgen receptor at 1.25 to 10 uM in presence of charcoal stripped serum; format: functional, cell-based
Method in brief: (§1)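 LNCaP/AR cells were made by viral infection with an AR cDNA to express 3–5 fold higher AR levels, mimicking CRPC. They were assayed in charcoal-stripped serum to mimic androgen depletion. Read-out was PSA level, with DMSO as the vehicle.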

LNCaP [3] = experiment: Inhibition of prostate specific antigen expression in human LNCAP cells at 1.25 to 10 uM in presence of fetal bovine serum; format: functional, cell-based
[4] = biological target: T1, Androgen receptor (Rattus norvegicus) (UniProt P15207); experiment: Antagonist activity at androgen receptor in rat prostate gland at 1.25 to 10 uM by luciferase reporter gene assay; format: functional, tissue-based
T1 sequence (whole entry): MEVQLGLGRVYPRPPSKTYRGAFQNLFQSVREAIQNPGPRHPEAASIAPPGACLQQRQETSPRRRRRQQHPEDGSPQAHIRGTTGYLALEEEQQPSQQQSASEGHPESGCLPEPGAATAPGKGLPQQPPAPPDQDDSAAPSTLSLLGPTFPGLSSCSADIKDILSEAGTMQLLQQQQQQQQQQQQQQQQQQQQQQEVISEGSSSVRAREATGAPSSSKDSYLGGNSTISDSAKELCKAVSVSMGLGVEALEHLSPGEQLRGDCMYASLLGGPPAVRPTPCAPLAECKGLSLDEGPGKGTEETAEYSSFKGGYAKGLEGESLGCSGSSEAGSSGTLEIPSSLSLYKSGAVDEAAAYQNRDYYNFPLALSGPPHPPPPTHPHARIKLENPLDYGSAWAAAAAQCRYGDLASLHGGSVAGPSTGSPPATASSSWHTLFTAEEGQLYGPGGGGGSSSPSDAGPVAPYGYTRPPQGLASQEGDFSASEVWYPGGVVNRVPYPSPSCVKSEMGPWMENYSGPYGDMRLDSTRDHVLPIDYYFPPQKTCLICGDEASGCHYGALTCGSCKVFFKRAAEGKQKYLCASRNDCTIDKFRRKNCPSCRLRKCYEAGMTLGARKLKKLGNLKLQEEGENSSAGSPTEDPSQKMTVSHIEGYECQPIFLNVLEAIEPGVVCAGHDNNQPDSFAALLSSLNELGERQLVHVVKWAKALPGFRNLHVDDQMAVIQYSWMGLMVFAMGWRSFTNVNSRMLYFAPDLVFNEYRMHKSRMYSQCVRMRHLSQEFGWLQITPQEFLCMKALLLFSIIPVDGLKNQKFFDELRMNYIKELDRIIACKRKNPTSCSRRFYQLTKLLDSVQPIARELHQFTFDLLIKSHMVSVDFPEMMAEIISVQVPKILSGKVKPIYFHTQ

LNCaP [5] = experiment: Inhibition of prostate specific antigen expression in human LNCAP cells in presence of fetal bovine serum; format: functional, cell-based
LNCaP [6] = experiment: Inhibition of prostate specific antigen secretion in human LNCAP cells expressing androgen receptor at 100 to 1000 nM in presence of charcoal stripped serum; format: functional, cell-based; method in brief: as §1
[7] = biological target: T1, Androgen receptor (Rattus norvegicus); experiment: Antagonist activity at androgen receptor in rat prostate gland at 0.625 to 20 uM by luciferase reporter gene assay; format: functional, tissue-based
LNCaP [8] = experiment: Inhibition of prostate specific antigen expression in human LNCAP cells at 0.625 to 5 uM in presence of fetal bovine serum; format: functional, cell-based

## CC1(C)C(=O)N(c2ccc(C#N)c(C(F)(F)F)c2)C(=S)N1CCCCCCN=[N+]=[N-]
LNCaP [1]
  Activity: Active

## CS(=O)(=O)N1CCN(c2ccc(N3C(=S)N(c4ccc(C#N)c(C(F)(F)F)c4)C(=O)C34CCC4)cc2)CC1
LNCaP [2]
  inhibition: Active

## Cc1ccc(N2C(=S)N(c3ccc(C#N)c(C(F)(F)F)c3)C(=O)C23CCCCCCC3)cc1
LNCaP [1]
  Activity: inactive

## N#Cc1ccc(N2C(=O)C3(CCC3)N(c3ccc(O)cc3)C2=S)cc1C(F)(F)F
LNCaP [3]
  Activity: Active

## Cc1ccc(N2C(=S)N(c3ccc(C#N)c(C(F)(F)F)c3)/C(=N\C(=S)Nc3ccc(C#N)c(C(F)(F)F)c3)C2(C)CF)cc1 (stereo not given)
[4]
  Activity: Active
LNCaP [3]
  Activity: Active

## Cc1ccc(N2C(=S)N(c3ccc(C#N)c(C(F)(F)F)c3)C(=O)C23CCCCCC3)cc1
LNCaP [1]
  Activity: inactive

## Cc1ccc(N2C(=S)N(c3ccc(C#N)c(C(F)(F)F)c3)/C(=N\C(=S)Nc3ccc(C#N)c(C(F)(F)F)c3)C23CCC3)cc1
[4]
  Activity: Active
LNCaP [3]
  Activity: Active

## N#Cc1ccc(N2C(=O)C3(CCC3)N(c3ccc(/C=C/C(N)=O)cc3)C2=S)cc1C(F)(F)F
LNCaP [5]
  IC50: 100 nM

## N#Cc1ccc(N2C(=O)C3(CCC3)N(c3ccc(C=O)cc3)C2=S)cc1C(F)(F)F
LNCaP [5]
  IC50: 200 nM

## CNC(=O)c1ccc(N2C(=S)N(c3ccc(C#N)c(C(F)(F)F)c3)C(=O)C23CCCC3)cc1F
LNCaP [6]
  Activity: Active

## N#Cc1ccc(N2C(=O)C3(CCC3)N(c3ccc(CCC(N)=O)cc3)C2=S)cc1C(F)(F)F
LNCaP [2]
  inhibition: Active

## CC1(C)C(=O)N(c2ccc(C#N)c(C(F)(F)F)c2)C(=S)N1c1ccccc1
LNCaP [1]
  Activity: Active
[7]
  Activity: Active

## N#Cc1ccc(N2C(=O)C3(CCC3)N(c3ccccc3C(=O)O)C2=S)cc1C(F)(F)F
LNCaP [8]
  Activity: inactive

## CC1(C)C(=O)N(c2ccc(C#N)c(C(F)(F)F)c2)C(=S)N1CCCCO
LNCaP [1]
  Activity: Active
LNCaP [3]
  Activity: Active

## C/N=C1\N(c2ccc(C#N)c(C(F)(F)F)c2)C(=S)N(c2ccc(C)cc2)C12CCC2
[4]
  Activity: Active
LNCaP [3]
  Activity: Active

## N#Cc1ccc(N2C(=O)C3(CCC3)N(c3ccc(CO)cc3)C2=S)cc1C(F)(F)F
LNCaP [5]
  IC50: 200 nM

## N#Cc1ccc(N2C(=O)C3(CCC3)N(c3ccc(-c4ccccc4)cc3)C2=S)cc1C(F)(F)F
LNCaP [3]
  Activity: Active

## Cc1ccc(N2C(=S)N(c3ccc(C#N)c(C(F)(F)F)c3)C(=O)C2(CCl)CCl)cc1
LNCaP [8]
  Activity: inactive

## CC(O)c1ccc(N2C(=S)N(c3ccc(C#N)c(C(F)(F)F)c3)C(=O)C23CCC3)cc1 (stereo not given)
LNCaP [5]
  IC50: 200 nM

## Cc1ccc(N2/C(=N/c3ccc(C#N)c(C(F)(F)F)c3)S/C(=N\C(=S)Nc3ccc(C#N)c(C(F)(F)F)c3)C23CCC3)cc1
[4]
  Activity: Active
LNCaP [3]
  Activity: Active

## CCCC1C(=O)N(c2ccc(C#N)c(C(F)(F)F)c2)C(=S)N1c1ccc(C)cc1 (stereo not given)
[7]
  Activity: inactive

## Cc1ccc(N2C(=S)N(c3ccc(C#N)c(C(F)(F)F)c3)C(=O)C23CCCCC3)cc1
LNCaP [1]
  Activity: inactive

## CCC1(C)C(=O)N(c2ccc(C#N)c(C(F)(F)F)c2)C(=S)N1c1ccc(C)cc1 (stereo not given)
[7]
  Activity: inactive

## CS(=O)(=O)c1ccc(N2C(=S)N(c3ccc(C#N)c(C(F)(F)F)c3)C(=O)C23CCC3)cc1
[4]
  Activity: Active

## N#Cc1ccc(N2C(=O)C3(CCC3)N(c3ccc(CCC(=O)NCCO)cc3)C2=S)cc1C(F)(F)F
LNCaP [2]
  inhibition: Active

## CC1(C)C(=O)N(c2ccc(C#N)c(C(F)(F)F)c2)C(=S)N1c1ccc(N=[N+]=[N-])cc1
LNCaP [1]
  Activity: Active
[7]
  Activity: Active

## Cc1ccc(N2C(=S)N(c3ccc(C#N)c(C(F)(F)F)c3)C(=O)C2C)cc1 (stereo not given)
[7]
  Activity: inactive

## CC/N=C1\N(c2ccc(C#N)c(C(F)(F)F)c2)C(=S)N(c2ccc(C)cc2)C1(C)C
[4]
  Activity: Active
LNCaP [3]
  Activity: Active

## CC1(C)C(=O)N(c2ccc(C#N)c(C(F)(F)F)c2)C(=S)N1c1ccc(C(F)(F)F)cc1
LNCaP [3]
  Activity: Active

## N#Cc1ccc(N2C(=O)C3(CCC3)N(c3ccc(CCCC(N)=O)cc3)C2=S)cc1C(F)(F)F
LNCaP [2]
  inhibition: Active

## Cc1ccc(N2C(=S)N(c3ccc(C#N)c(C(F)(F)F)c3)C(=O)C23CCCC3)cc1
LNCaP [1]
  Activity: Active
LNCaP [3]
  Activity: Active
